Data published in ChEMBL document CHEMBL4622973, “Discovery of Potent Small-Molecule SIRT6 Activators: Structure-Activity Relationship and Anti-Pancreatic Ductal Adenocarcinoma Activity” (J Med Chem, 2020).
Calls of active or inactive are those of the source. The rule behind the calls is not given here.

Assays:
[1] = species on record: Homo sapiens; assay: Selectivity index, ratio of IC50 for SIRT1 (unknown origin) to EC1.5 for N-terminal his-tagged human SIRT6 expressed in Escherichia coli M15 [pREP4]
[2] = target: T1, NAD-dependent protein deacylase sirtuin-6 (Homo sapiens, UniProt Q8N6T7); assay: Activation of N-terminal his-tagged human SIRT6 expressed in Escherichia coli M15 [pREP4] assessed as increase in peptide demyristoylation incubated for 120 mins using Ac-EALPKK(Myr)-AMC substrate by FDL assay relative to control
T1 sequence (Q8N6T7 whole entry): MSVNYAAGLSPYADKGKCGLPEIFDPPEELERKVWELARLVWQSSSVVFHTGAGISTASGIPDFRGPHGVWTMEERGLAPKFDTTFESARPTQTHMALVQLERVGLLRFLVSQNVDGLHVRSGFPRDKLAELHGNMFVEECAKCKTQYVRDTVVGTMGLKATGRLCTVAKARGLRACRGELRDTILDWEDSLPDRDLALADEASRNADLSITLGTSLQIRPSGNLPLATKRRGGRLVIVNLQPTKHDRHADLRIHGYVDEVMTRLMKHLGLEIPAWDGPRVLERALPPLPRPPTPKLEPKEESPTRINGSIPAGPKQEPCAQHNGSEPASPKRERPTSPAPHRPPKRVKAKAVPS
Procedure, shortened: (§1)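 Demyristoylation: 1 µM recombinant SIRT6 preincubated with compound for 20 min at 37 °C in 50 mM Tris-HCl pH 8.0, BSA 1 mg/mL, 1 mM DTT, with 10 µM Ac-EALPKK(Myr)-AMC. Fluorescence read. Mean ± s.d., triplicate wells, three independent experiments.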

[3] = target: T1, NAD-dependent protein deacylase sirtuin-6; assay: Activation of N-terminal his-tagged human SIRT6 expressed in Escherichia coli M15 [pREP4] assessed as increase in peptide demyristoylation at 20 uM incubated for 120 mins using Ac-EALPKK(Myr)-AMC substrate by FDL assay relative to control
Procedure, shortened: as §1, with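 “Ac-EALPKK(Myr)-AMC. Started with 1 mM NAD and run 120 min at 37 °C. Developed 120 min at 37 °C with 5 mg/mL trypsin/8 mM nicotinamide.” for “Ac-EALPKK(Myr)-AMC.”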

[4] = target: T1, NAD-dependent protein deacylase sirtuin-6; assay: Binding affinity to N-terminal his-tagged human SIRT6 expressed in Escherichia coli M15 [pREP4] by ITC assay
Procedure, shortened: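 ITC at 25 °C in 20 mM HEPES pH 7.5, 100 mM NaCl, 2 mM DTT. SIRT6 (400 µM) injected into a cell holding activator (80 µM). Kd derived from the binding isotherm.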

[5] = target: T1, NAD-dependent protein deacylase sirtuin-6; assay: Activation of N-terminal his-tagged human SIRT6 expressed in Escherichia coli M15 [pREP4] assessed as increase in peptide demyristoylation incubated for 120 mins using Ac-EALPKK(Myr)-AMC substrate by HPLC analysis
Procedure, shortened: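 SIRT6 (10 μM) incubated with 100 μM Ac-EALPKK(Myr)-AMC, 3 mM NAD⁺ in assay buffer, with DMSO or 25 μM compound, 37 °C for 2 h. Quenched with 100 mM HCl/160 mM acetic acid at 37 °C for 30 min, centrifuged, supernatant analysed by reverse-phase C18 HPLC, water/acetonitrile with 0.1% TFA.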

[6] = tested on: NCI-H526; assay: Antiproliferative activity against human NCI-H526 cells assessed as reduction in cell viability incubated for 72 hrs by MTT assay; type: functional, cell-based
[7] = tested on: PANC-1; assay: Inhibition of cell migration of human PANC1 cells at 10 umol/L incubated for 24 hrs by inverted microscopy relative to control; type: functional; conditions: PANC-1, 24 h
Procedure, shortened: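 PDAC cells are grown to a confluent monolayer at 37 °C in 5% CO2. The monolayer is scratched with a 200 μL pipette tip to make a gap of constant width, then washed with PBS. Cells are exposed to a range of compound concentrations. They are imaged by inverted microscope after 24 h. Migrated cells are counted by hand, and inhibition is expressed relative to untreated wells (100%).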

[8] = target: T1, NAD-dependent protein deacylase sirtuin-6; assay: Binding affinity to SIRT6 in human BxPC3 cells assessed as protection of SIRT6 protein from temperature-dependent degradation at 25 uM incubated for 72 hrs by CETSA; type: cell-based; conditions: BXPC-3
Procedure, shortened: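 Cells treated with compound (25 μM) or DMSO for 72 h, washed, resuspended in PBS with protease inhibitor cocktail, split into aliquots heated 3 min at a temperature gradient. Lysed by three freeze–thaw cycles, centrifuged at 4 °C for 15 min; soluble SIRT6 in supernatant detected by western blot. Triplicate.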

[9] = target: T1, NAD-dependent protein deacylase sirtuin-6; assay: […] in human PANC1 cells assessed as reduction in H3K9ac levels incubated for 72 hrs by Western blot analysis; type: cell-based; conditions: PANC-1
Procedure, shortened: (§2)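 Cells incubated 72 h with various compound concentrations; whole-cell RIPA lysates with protease inhibitors, BCA-normalised, separated on 12% SDS-PAGE, transferred to PVDF, blocked in 5% milk or BSA. Probed 10 h at 4 °C with antibodies to SIRT6, acetyl-H3K9/K18/K56, total H3, Lin28b, Myc, IGF2BP3, β-actin; HRP secondary, chemiluminescent detection.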

[10] = target: T1, NAD-dependent protein deacylase sirtuin-6; assay: […] in human BxPC3 cells assessed as reduction in H3K56ac levels incubated for 72 hrs by Western blot analysis; type: cell-based; conditions: BXPC-3; procedure, shortened: as §2
[11] = target: T1, NAD-dependent protein deacylase sirtuin-6; assay: […] in human PANC1 cells assessed as reduction in Lin28b expression levels at 25 uM incubated for 72 hrs by Western blot analysis; type: cell-based; conditions: PANC-1; procedure, shortened: as §2
[12] = target: T1, NAD-dependent protein deacylase sirtuin-6; assay: […] in human PANC1 cells assessed as reduction in IGF2BP3 expression levels at 25 uM incubated for 72 hrs by Western blot analysis; type: cell-based; conditions: PANC-1; procedure, shortened: as §2
[13] = tested on: PANC-1; assay: Antitumor activity against human PANC1 cells xenografted in BALB/c nude mouse assessed as slowing of tumor growth at 100 to 150 mg/kg/day, po for 30 days; type: functional, organism-based
Procedure, shortened: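 Female BALB/c nude mice, 6-8 weeks old, injected subcutaneously in the right flank with 5×10^6–1×10^7 PANC-1 cells. At 130-150 mm³, mice randomized into 4 groups (n = 6) and dosed orally once daily for 30 days against vehicle. Tumor volume followed over time. Inhibition rate assessed against control.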

[14] = tested on: PANC-1; assay: Antitumor activity against human PANC1 cells xenografted in BALB/c nude mouse assessed as inhibition of tumor cell proliferation by measuring reduction in Ki67+ cells at 150 mg/kg/day, po for 30 days by IHC analysis; type: functional, organism-based
Procedure, shortened: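 PANC-1 subcutaneous xenografts in female BALB/c nude mice dosed orally for 30 days. Tumor tissue taken and stained by immunohistochemistry for Ki-67-positive cells, compared with vehicle.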

[15] = target: T1, NAD-dependent protein deacylase sirtuin-6; assay: In-vivo activation of SIRT6 in BALB/c nude mouse xenografted with human PANC1 cells assessed as reduction in H3K9Ac expression at 150 mg/kg/day, po for 30 days by IHC analysis; type: functional, organism-based; conditions: PANC-1
Procedure, shortened: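 Female BALB/c nude mice (6–8 weeks) bearing subcutaneous PANC-1 xenografts (5×10⁶–1×10⁷ cells, right flank), randomised at 130–150 mm³ tumours; oral dosing daily for 30 days versus vehicle (n=6). Tumour tissue stained by immunohistochemistry.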

[16] = target: NAD-dependent protein deacetylase sirtuin-2 (Homo sapiens, UniProt Q8IXJ6); assay: Inhibition of SIRT2 (unknown origin) by FDL assay
Sequence of NAD-dependent protein deacetylase sirtuin-2 (Q8IXJ6 whole entry): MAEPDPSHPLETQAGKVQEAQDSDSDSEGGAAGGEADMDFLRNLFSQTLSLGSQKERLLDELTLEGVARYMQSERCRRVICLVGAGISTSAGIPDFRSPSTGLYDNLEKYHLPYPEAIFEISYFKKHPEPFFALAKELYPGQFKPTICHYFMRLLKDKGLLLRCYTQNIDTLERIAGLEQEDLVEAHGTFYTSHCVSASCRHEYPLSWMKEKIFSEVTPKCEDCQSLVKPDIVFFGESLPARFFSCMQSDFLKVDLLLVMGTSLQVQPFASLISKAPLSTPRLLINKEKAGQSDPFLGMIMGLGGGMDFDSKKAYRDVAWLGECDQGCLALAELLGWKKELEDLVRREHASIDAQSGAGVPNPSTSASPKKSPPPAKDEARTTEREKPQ
Procedure, shortened: (§3)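 Selectivity testing by FDL assay at concentrations up to 200 µM. SIRT1-2 assays run by an outside contract provider. Values reported as IC50.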

[17] = target: Histone deacetylase 1 (Homo sapiens, UniProt Q13547); assay: Inhibition of HDAC1 (unknown origin) by FDL assay; procedure, shortened: as §3
Sequence of Histone deacetylase 1 (Q13547 whole entry): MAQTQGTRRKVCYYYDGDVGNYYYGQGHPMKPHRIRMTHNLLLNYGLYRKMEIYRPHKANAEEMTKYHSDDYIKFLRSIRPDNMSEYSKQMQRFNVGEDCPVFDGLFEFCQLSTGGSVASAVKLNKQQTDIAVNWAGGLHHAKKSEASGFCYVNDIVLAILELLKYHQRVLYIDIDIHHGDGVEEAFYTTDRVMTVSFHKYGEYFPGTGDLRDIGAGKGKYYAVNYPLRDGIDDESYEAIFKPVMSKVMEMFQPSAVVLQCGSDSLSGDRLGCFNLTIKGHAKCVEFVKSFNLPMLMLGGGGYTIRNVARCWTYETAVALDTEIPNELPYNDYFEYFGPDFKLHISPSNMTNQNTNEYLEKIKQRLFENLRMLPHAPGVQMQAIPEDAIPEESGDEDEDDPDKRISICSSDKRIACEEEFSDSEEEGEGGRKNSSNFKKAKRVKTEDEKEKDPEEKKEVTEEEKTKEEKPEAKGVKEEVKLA

[18] = target: Histone deacetylase 11 (Homo sapiens, UniProt Q96DB2); assay: Inhibition of HDAC11 (unknown origin) by FDL assay; procedure, shortened: as §3
Sequence of Histone deacetylase 11 (Q96DB2 whole entry): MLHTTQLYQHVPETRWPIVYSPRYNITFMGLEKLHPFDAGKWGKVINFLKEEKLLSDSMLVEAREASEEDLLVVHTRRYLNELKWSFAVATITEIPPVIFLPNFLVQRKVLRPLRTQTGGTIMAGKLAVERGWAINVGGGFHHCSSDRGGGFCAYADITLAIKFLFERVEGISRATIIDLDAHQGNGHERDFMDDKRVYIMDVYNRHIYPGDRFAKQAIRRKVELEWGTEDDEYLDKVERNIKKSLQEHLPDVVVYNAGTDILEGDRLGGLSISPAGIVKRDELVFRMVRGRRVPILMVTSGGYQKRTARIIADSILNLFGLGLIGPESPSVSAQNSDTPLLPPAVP

Ratio [1]: 300
EC1.5 [2]: 0.58 to 0.72 µM
EC50 [2]: 8.91 µM
Activity [3]: 1230%
Kd [4]: 8.85 µM
Activity [5]: Active
Activity [8]: Active
inhibition [9]: Dose-dependent effect
inhibition [10]: Dose-dependent effect
inhibition [11]: Active
inhibition [12]: Active
Activity [15]: Active
IC50 [16]: > 200 µM
IC50 [17]: > 200 µM
IC50 [18]: > 200 µM
SMILES: O=C(NC(c1ccccc1)c1ccccc1)c1cc(-c2cc3ccccc3o2)nc2ccccc12
Activity [6]: Active
inhibition at 10 µM [7]: 87.8%
Activity [13]: Dose-dependent effect
Activity [14]: Active
